Screening results (PubChem)
A selection: hits, their analogues and other compounds. The true share with any hit is near 2.3%.
TRPC4 agonist = activators of mouse TRPC4 channel. Q9QUQ5. B-score at 10 µM. HEK293 TRPC4beta/mu-opioid, Fluo4 calcium fluorescence; active compounds read high. 310,000 compounds, 0.49% hits;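 active means B-score above 5 SD of library B-scores, and initial fluorescence ratio not above library mean plus 5 SD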;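 further: positive B-score marks a calcium rise read as TRPC4 activation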
Target sequence (Q9QUQ5 whole entry, looked up): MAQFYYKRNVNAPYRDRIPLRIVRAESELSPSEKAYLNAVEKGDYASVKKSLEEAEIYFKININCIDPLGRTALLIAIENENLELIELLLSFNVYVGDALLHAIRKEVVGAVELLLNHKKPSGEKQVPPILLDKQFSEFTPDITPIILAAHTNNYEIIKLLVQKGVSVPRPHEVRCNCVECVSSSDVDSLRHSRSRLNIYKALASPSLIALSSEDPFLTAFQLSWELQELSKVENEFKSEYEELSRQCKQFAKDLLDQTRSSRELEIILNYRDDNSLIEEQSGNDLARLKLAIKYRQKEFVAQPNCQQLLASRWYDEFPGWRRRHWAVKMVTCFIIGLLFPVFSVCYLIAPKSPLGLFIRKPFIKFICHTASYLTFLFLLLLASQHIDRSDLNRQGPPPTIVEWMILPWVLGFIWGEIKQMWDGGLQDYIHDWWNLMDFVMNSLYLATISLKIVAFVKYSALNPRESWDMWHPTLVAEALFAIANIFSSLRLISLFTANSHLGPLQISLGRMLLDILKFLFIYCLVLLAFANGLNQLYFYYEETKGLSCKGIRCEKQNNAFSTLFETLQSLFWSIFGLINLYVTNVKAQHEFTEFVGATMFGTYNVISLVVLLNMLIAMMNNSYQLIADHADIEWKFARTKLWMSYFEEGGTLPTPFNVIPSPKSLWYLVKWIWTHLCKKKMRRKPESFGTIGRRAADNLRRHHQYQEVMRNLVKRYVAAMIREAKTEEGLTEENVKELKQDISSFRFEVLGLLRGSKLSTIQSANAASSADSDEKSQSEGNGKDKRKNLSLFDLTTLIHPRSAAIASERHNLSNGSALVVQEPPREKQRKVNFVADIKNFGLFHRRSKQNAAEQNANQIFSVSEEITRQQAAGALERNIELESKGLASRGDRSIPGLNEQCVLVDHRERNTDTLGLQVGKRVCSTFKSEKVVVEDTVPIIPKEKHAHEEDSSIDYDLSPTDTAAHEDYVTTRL
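Material: HEK293 stable line with TRPC4beta plus mu-opioid receptor; technique: Fluo4 calcium-sensitive dye fluorescence, kinetic, 1 Hz baseline; timing: Fluo4 dye loading 45 min at room temperature, 110 s recording; controls: assay buffer as low control, maximal DAMGO as high control; read-out: integrated baseline-normalised fluorescence ratio, converted to per-well B score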
TRPC6 act = mouse TRPC6 channel activation. HEK293-TRPC6 membrane potential dye fluorescence; active compounds read high. B-score at 10 µM. 310,000 compounds, 0.13% hits. AID 2550;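 active means B-score of the integrated fluorescence ratio above library mean plus 3 SD, and starting fluorescence ratio within library mean plus 5 SD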;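 further: higher score means more depolarization so channel activation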
TRPC4 potent = TRPC4 (mouse) allosteric potentiation | B-score at 10 µM | 310,000 compounds, 0.42% hits | AID 2227 | HEK293 TRPC4beta/mu-opioid, DAMGO EC20, Fluo-4 Ca2+ flux; active compounds read high;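 active means B-score of calcium response area above 5 SD of library B-scores, with initial fluorescence ratio within 5 SD of library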;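 further: B-score of integrated fluorescence ratio over time as area under calcium response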
TRPC4 inh = blocks the mouse TRPC4 cation channel | B-score at 10 µM | 300,000 compounds, 0.39% hits | Q9QUQ5 | HEK293 TRPC4beta/mu-opioid, DAMGO-evoked Fluo4 calcium flux; active compounds read low;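 active means B-score over 3 SD under the library average, no early fluorescence shift, positive overall ratio signal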
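material = TRPC4beta/mu-opioid receptor HEK293 cell line | probe or stimulus = sequential submaximal and maximal DAMGO stimulation | compound dosing = one concentration per compound | measured by = Fluo4 Ca2+ flux fluorescence | evaluation = integrated fluorescence ratio relative to baseline, converted to per-well B score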
TRPC6 inh = blocks the mouse TRPC6 cation channel; AID 2553; 310,000 compounds, 1.1% hits; Q61143; B-score at 10 µM; HEK293-TRPC6, membrane potential dye, ACh-evoked depolarization; active compounds read low;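 active means B-score under library mean minus 3 SD, initial fluorescence not abnormally high, positive integrated signal ratio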;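 further: B-score derived from integrated fluorescence ratio over the kinetic read; more negative B-score means stronger inhibition of depolarization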
TRPC4 spec 2 = mouse TRPC4 off-target activity of TRPC6 inhibitors, second screen. shares compounds with TRPC6 inh. HEK293 TRPC4/MOR, membrane potential dye fluorescence; channel activated by saturating DAMGO dose. inhibition, % at 10 µM. 920 compounds, 42% hits. AID 2776;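 active means compounds whose fluorescence signal differed from control wells by over 3 SD, either direction, in both duplicate plates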
TRPC4 spec = tests whether TRPC6 inhibitors also affect mouse TRPC4 | shares compounds with TRPC6 inh | HEK293 TRPC4/mu-opioid, membrane potential fluorescence | activity change, negative = inhibition, % at 10 µM | 920 compounds, 61% hits;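 active means rise or fall in signal beyond 3 SD of buffer-only wells in both replicate plates, either sign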;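 further: integrated kinetic ratio of fluorescence range over baseline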
HEK293 MPD ctr 2-1 = parental HEK293 nonspecific activity of TRPC6 inhibitors, second screen | shares compounds with TRPC6 inh | parental HEK293 membrane potential dye fluorescence; maximal acetylcholine challenge after compound addition | signal change vs control, % at 10 µM | 920 compounds, 31% hits;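 active means membrane potential signal moving either way by over 3 SD of the maximum-effect control, in both duplicate plates, meaning non-specific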
HEK293 MPD ctr-1 = counter-screen for TRPC6 inhibitors: effect in parental HEK293 cells; shares compounds with TRPC6 inh; parental HEK293 membrane potential dye fluorescence; membrane potential signal change, % at 10 µM; 920 compounds, 60% hits; AID 2780;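 active means membrane potential signal shifting up or down by more than 3 SD of buffer-only wells, on both duplicate plates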
HEK293 MPD ctr-2 = parental HEK293 nonspecific activity of TRPC6 modulators. membrane potential signal change, % at 10 µM. AID 488924. shares compounds with TRPC6 inh. 2,400 compounds, 51% hits. membrane potential dye fluorescence;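 active means membrane potential signal moves up or down beyond 5 SD from buffer-only wells, on both duplicate plates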
HEK293 MPD ctr 2-2 = second check of TRPC6 modulator effects in parental HEK293 cells | shares compounds with TRPC6 inh | membrane potential dye fluorescence; after compound, maximal acetylcholine stimulation | inhibition, % at 10 µM | 2,400 compounds, 14% hits;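 active means membrane potential signal drops by more than 5 SD from the mean control signal, in both duplicate plates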;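 further: plate controls were acetylcholine ECmax control wells for no effect and buffer only wells for full effect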
TRPC4/MOR mod = mouse TRPC4 off-target activity of TRPC6 modulators | AID 488927 | HEK293 TRPC4/mu-opioid, membrane potential fluorescence | percent change from control (negative = decrease, positive = increase), % at 10 µM | shares compounds with TRPC6 inh | 2,400 compounds, 69% hits;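 active means membrane potential signal moved up or down beyond 5 SD of buffer control wells, in both duplicate plates, actives on both sides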;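 further: plate controls were assay buffer wells for no effect and DAMGO maximal-effect wells for full effect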
TRPC4/MOR inh 2 = second selectivity test of TRPC6 modulators against mouse TRPC4. shares compounds with TRPC6 inh. HEK293 TRPC4/mu-opioid, membrane potential dye fluorescence; stimulated with maximal-effect DAMGO. inhibition, % at 10 µM. 2,400 compounds, 55% hits. AID 488928;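 active means drop in membrane potential signal beyond 5 SD of the control wells in both duplicate plates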;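 further: TRPC4 counter screen for TRPC6 hits run under conditions tuned for TRPC6 not TRPC4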
TRPC6 inh conf = mouse TRPC6 inhibitor confirmation. 3,300 compounds, 43% hits. shares compounds with TRPC6 inh. HEK293-TRPC6, membrane potential dye, ACh-evoked depolarization. AID 488960. inhibition, % at 10 µM;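 active means fluorescence ratio falls more than 5 SD below the full-stimulation control mean, in both duplicate runs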;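 further: integrated fluorescence ratio of peak minus minimum over baseline after agonist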
TRPC6 act conf = confirmation of mouse TRPC6 activators. AID 488961. 2,800 compounds, 11% hits. HEK293-TRPC6 membrane potential dye fluorescence, FDSS. shares compounds with TRPC6 inh. activation, % at 10 µM;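 active means ratio signal rise beyond 5 SD above unstimulated control wells' mean, seen in both duplicate runs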;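 further: plate controls were buffer EC0 wells for no effect and acetylcholine ECmax response for full effect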
* hit, by the source's call.

Results for CCOc1cc(/C=C(/C#N)C(=O)Nc2ccc(O)cc2)cc(Br)c1O ?
TRPC4 agonist: 43*; TRPC6 act: 27.9*; TRPC4 potent: inactive; TRPC4 inh: inactive; TRPC6 inh: -9.71*; HEK293 MPD ctr-2: 831.0%*; HEK293 MPD ctr 2-2: 193.5%*; TRPC4/MOR mod: 114.0%*; TRPC4/MOR inh 2: 29.0%*; TRPC6 inh conf: inactive; TRPC6 act conf: 177.0%*

How did Cc1ccc(C)c(N2CCN(C(=O)CCCOc3cc(=O)n(C)c4ccccc34)CC2)c1 do in these assays?
TRPC4 agonist: inactive; TRPC6 act: inactive; TRPC4 potent: inactive; TRPC4 inh: inactive; TRPC6 inh: -6.23*; HEK293 MPD ctr-2: 139.0%*; HEK293 MPD ctr 2-2: inactive; TRPC4/MOR mod: 30.5%*; TRPC4/MOR inh 2: inactive; TRPC6 inh conf: 55.0%*

What do the screens show for `O=C(c1cccc(S(=O)(=O)Nc2ccccc2F)c1)N1CCN(c2ccccc2F)CC1`?
TRPC4 agonist: inactive; TRPC6 act: inactive; TRPC4 potent: inactive; TRPC4 inh: inactive; TRPC6 inh: -6.45*; HEK293 MPD ctr-2: inactive; HEK293 MPD ctr 2-2: inactive; TRPC4/MOR mod: inactive; TRPC4/MOR inh 2: inactive; TRPC6 inh conf: 64.0%*

What do the screens show for `COC(=O)c1ccc(Nc2cc(C)nc3ccc(C)cc23)cc1`?
TRPC4 agonist: inactive; TRPC6 act: inactive; TRPC4 potent: inactive; TRPC4 inh: inactive; TRPC6 inh: -7.25*; TRPC4 spec 2: inactive; TRPC4 spec: -21.8%*; HEK293 MPD ctr 2-1: inactive; HEK293 MPD ctr-1: -299.0%*; TRPC6 inh conf: inactive; TRPC6 act conf: inactive

How did CC(=O)Nc1ccc(S(=O)(=O)N2CCCN(S(=O)(=O)c3ccc(C)cc3)CC2)cc1 do in these assays?
TRPC4 agonist: inactive; TRPC6 act: inactive; TRPC4 potent: inactive; TRPC4 inh: inactive; TRPC6 inh: -7.44*; TRPC4 spec 2: inactive; TRPC4 spec: inactive; HEK293 MPD ctr 2-1: inactive; HEK293 MPD ctr-1: inactive; TRPC6 inh conf: inactive; TRPC6 act conf: inactive

How did CSCC[C@H](N)C(=O)N1CCC(C(=O)N[C@H](C)C(=O)NC(C)c2ccccc2)CC1 (stereo not given in full) do in these assays?
TRPC4 agonist: inactive; TRPC6 act: inactive; TRPC4 potent: inactive; TRPC4 inh: inactive; TRPC6 inh: inactive

Results for CCN1CCN(c2nc3c(c(=O)n(C)c(=O)n3C)n2CCSc2nccc(C)n2)CC1 ?
TRPC4 agonist: inactive; TRPC6 act: inactive; TRPC4 potent: inactive; TRPC4 inh: inactive; TRPC6 inh: -12.1*; HEK293 MPD ctr-2: -284.0%*; HEK293 MPD ctr 2-2: 118.0%*; TRPC4/MOR mod: -46.5%*; TRPC4/MOR inh 2: 72.5%*; TRPC6 inh conf: 78.0%*; TRPC6 act conf: inactive

How did O=c1[nH]cnc(O)c1C(c1cccc([N+](=O)[O-])c1)c1c(O)nc[nH]c1=O do in these assays?
TRPC4 agonist: inactive; TRPC6 act: inactive; TRPC4 potent: inactive; TRPC4 inh: inactive; TRPC6 inh: inactive

What do the screens show for `CCOC(=O)c1[nH]c2ccc(F)cc2c1NC(=O)CN1CCc2cc(OC)c(OC)cc2C1`?
TRPC4 agonist: inactive; TRPC6 act: inactive; TRPC4 potent: inactive; TRPC4 inh: inactive; TRPC6 inh: inactive

What do the screens show for `CCOc1ccc(C(=O)CCC(=O)N(CC)CC(=O)Nc2c(F)cccc2F)cc1`?
TRPC4 agonist: inactive; TRPC6 act: inactive; TRPC4 potent: inactive; TRPC4 inh: inactive; TRPC6 inh: inactive

How did O=C(CSc1nnc(-c2ccncc2)n1Cc1ccco1)OC1CCCCC1 do in these assays?
TRPC4 agonist: inactive; TRPC6 act: inactive; TRPC4 potent: inactive; TRPC4 inh: inactive; TRPC6 inh: inactive

Results for COc1ccc(NC(=O)CN(C)C(=O)Cc2n[nH]c(=O)c3ccccc23)cc1 ?
TRPC4 agonist: inactive; TRPC6 act: inactive; TRPC4 potent: inactive; TRPC4 inh: inactive; TRPC6 inh: inactive

How did O=C(c1cccc(S(=O)(=O)N2CCCC2)c1)N1CCN(c2ccccc2F)CC1 do in these assays?
TRPC4 agonist: inactive; TRPC6 act: inactive; TRPC4 potent: inactive; TRPC4 inh: inactive; TRPC6 inh: inactive

Results for O=C(Nc1cccc(Cl)c1N1CCOCC1)c1ccco1 ?
TRPC4 agonist: inactive; TRPC6 act: inactive; TRPC4 potent: inactive; TRPC4 inh: inactive; TRPC6 inh: inactive

Results for Cc1c(Cl)cccc1NC(=O)N1CCCN(c2nc(-c3ccccc3)ns2)CC1 ?
TRPC4 agonist: inactive; TRPC6 act: inactive; TRPC4 potent: inactive; TRPC4 inh: inactive; TRPC6 inh: inactive

How did CCn1nccc1C(=O)Nc1nc2ccccc2n1CCN1CCCCC1 do in these assays?
TRPC4 agonist: inactive; TRPC6 act: inactive; TRPC4 potent: inactive; TRPC4 inh: inactive; TRPC6 inh: -6.85*; TRPC4 spec 2: 67.5%*; TRPC4 spec: -10.6%*; HEK293 MPD ctr 2-1: inactive; HEK293 MPD ctr-1: inactive; TRPC6 inh conf: inactive; TRPC6 act conf: inactive
